Experiments:
[1] = molecular target: Histamine H3 receptor (Rattus norvegicus, UniProt Q9QYN8); test: In vitro binding affinity for rat histamine H3 receptor using [3H]N-alpha-methylhistamine
How it was run: (§1)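 Radioligand binding used membranes from cells transfected with cloned human or rat H3 receptors.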

[2] = molecular target: Histamine H3 receptor (Homo sapiens, UniProt Q9Y5N1); test: In vitro binding affinity for human histamine H3 receptor using [3H]N-alpha-methylhistamine; how it was run: as §1
[3] = Plasma clearance upon i.v. dose of 1 mg/kg in rats; format: ADME, organism-based; design: dose 1 mg/kg, route intravenous; details: rat, iv
[4] = Area under plasma concentration curve of the compound upon p.o. dose of 1 mg/kg in rats; format: ADME, organism-based; design: dose 1 mg/kg, route oral; details: rat, in vivo, po
[5] = Area under plasma concentration curve of the compound upon i.v. dose of 1 mg/kg in rats; format: ADME, organism-based; design: dose 1 mg/kg, route intravenous; details: rat, in vivo, iv
[6] = Oral bioavailability in rat (dose 1 mg/kg); format: ADME, organism-based; details: in vivo
[7] = Terminal half life upon i.v. dose of 1 mg/kg in rats; format: ADME, organism-based; design: dose 1 mg/kg, route intravenous; details: rat, in vivo, iv
[8] = Terminal half life upon p.o. dose of 1 mg/kg in rats; format: ADME, organism-based; design: dose 1 mg/kg, route oral; details: rat, in vivo, po
[9] = Maximum plasma concentration upon p.o. dose of 1 mg/kg in rats; format: ADME, organism-based; design: dose 1 mg/kg, route oral; details: rat, po

Chain of Histamine H3 receptor (Rattus norvegicus, UniProt Q9QYN8) (Q9QYN8 whole entry): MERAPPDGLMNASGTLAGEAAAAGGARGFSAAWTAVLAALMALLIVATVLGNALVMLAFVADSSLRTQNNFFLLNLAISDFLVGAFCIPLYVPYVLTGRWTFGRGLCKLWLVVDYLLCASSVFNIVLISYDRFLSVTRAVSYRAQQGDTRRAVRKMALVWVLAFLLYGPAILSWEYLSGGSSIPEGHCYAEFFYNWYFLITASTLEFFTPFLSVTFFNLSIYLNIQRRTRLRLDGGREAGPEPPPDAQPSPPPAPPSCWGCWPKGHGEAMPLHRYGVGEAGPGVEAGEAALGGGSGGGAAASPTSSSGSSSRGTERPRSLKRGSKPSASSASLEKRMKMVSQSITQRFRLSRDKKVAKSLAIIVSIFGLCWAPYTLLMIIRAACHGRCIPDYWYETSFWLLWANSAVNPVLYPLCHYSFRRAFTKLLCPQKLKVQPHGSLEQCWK
Chain of Histamine H3 receptor (Homo sapiens, UniProt Q9Y5N1) (Q9Y5N1 whole entry): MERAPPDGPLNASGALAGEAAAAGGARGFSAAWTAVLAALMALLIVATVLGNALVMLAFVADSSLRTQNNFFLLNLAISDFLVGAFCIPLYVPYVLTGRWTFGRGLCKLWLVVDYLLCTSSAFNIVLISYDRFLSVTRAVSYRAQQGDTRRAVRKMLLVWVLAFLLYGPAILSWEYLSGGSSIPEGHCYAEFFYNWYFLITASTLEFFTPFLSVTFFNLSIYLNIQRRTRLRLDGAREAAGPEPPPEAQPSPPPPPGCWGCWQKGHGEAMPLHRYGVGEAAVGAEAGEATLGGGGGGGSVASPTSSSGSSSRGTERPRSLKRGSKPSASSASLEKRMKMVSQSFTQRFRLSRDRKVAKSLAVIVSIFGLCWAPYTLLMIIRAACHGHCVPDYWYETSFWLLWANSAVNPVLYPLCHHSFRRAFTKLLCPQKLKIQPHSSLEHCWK

Structure (SMILES)	Ki [1]	Ki [2]	also measured
C[C@@H]1CCCN1CCc1cc2cc(CNc3nccnc3C#N)ccc2o1	3.96 nM	1.04 nM	
C[C@@H]1CCCN1CCc1cc2cc(CNc3ccccc3[N+](=O)[O-])ccc2o1	0.87 nM	0.31 nM	
C[C@@H]1CCCN1CCc1cc2cc(Nc3cccc(C#N)c3)ccc2o1	1.47 nM	0.29 nM	
C[C@@H]1CCCN1CCc1cc2cc(Nc3ncccc3[N+](=O)[O-])ccc2o1	0.35 nM	0.14 nM	
C[C@@H]1CCCN1CCc1cc2cc(CNc3ncc([N+](=O)[O-])cc3[N+](=O)[O-])ccc2o1	2.88 nM	0.71 nM	
C[C@@H]1CCCN1CCc1cc2cc(CNc3ccc([N+](=O)[O-])cn3)ccc2o1	1.19 nM	0.3 nM	
C[C@@H]1CCCN1CCc1cc2cc(Nc3ccc(C#N)cc3)ccc2o1	1.35 nM	0.27 nM	
C[C@@H]1CCCN1CCc1cc2cc(CNc3cncnc3)ccc2o1	2.51 nM	0.69 nM	
C[C@@H]1CCCN1CCc1cc2cc(Nc3ccc([N+](=O)[O-])cn3)ccc2o1	0.11 nM	0.05 nM	
C[C@@H]1CCCN1CCc1cc2cc(CNc3ccc([N+](=O)[O-])cc3)ccc2o1	2.12 nM	0.74 nM	
C[C@@H]1CCCN1CCc1cc2cc(CNc3ncccc3[N+](=O)[O-])ccc2o1	2.71 nM	0.43 nM	
C[C@@H]1CCCN1CCc1cc2cc(Nc3cncnc3)ccc2o1	0.27 nM	0.08 nM	clearance [3]: 475 mL/min/kg; AUC [4]: 0 ng·h/mL; AUC [5]: 35.9 ng·h/mL; bioavailability [6]: 0%; half-life [7]: 0.3 h
C[C@@H]1CCCN1CCc1cc2cc(-c3ccc(C#N)cc3)ccc2o1			clearance [3]: 25.7 mL/min/kg; half-life [8]: 6.7 h; AUC [4]: 426 ng·h/mL; Cmax [9]: 39.6 ng/mL; AUC [5]: 667 ng·h/mL; bioavailability [6]: 61.8%; half-life [7]: 5.7 h
C[C@@H]1CCCN1CCc1cc2cc(CNc3ccc(Cl)nn3)ccc2o1	1.58 nM	0.31 nM	
C[C@@H]1CCCN1CCc1cc2cc(CNc3ncc(Br)cn3)ccc2o1	4.02 nM	1.22 nM	
CCc1cnc(Nc2ccc3oc(CCN4CCC[C@H]4C)cc3c2)nc1	2.51 nM	0.62 nM	clearance [3]: 47 mL/min/kg; half-life [8]: 4.8 h; AUC [4]: 103 ng·h/mL; Cmax [9]: 16.2 ng/mL; AUC [5]: 355 ng·h/mL; bioavailability [6]: 29%; half-life [7]: 3.7 h
C[C@@H]1CCCN1CCc1cc2cc(CNc3cnccn3)ccc2o1	0.8 nM	0.29 nM	
C[C@@H]1CCCN1CCc1cc2cc(CNc3ncccn3)ccc2o1	3.27 nM	0.84 nM	clearance [3]: 47.7 mL/min/kg; half-life [8]: 1.7 h; AUC [4]: 72.1 ng·h/mL; Cmax [9]: 34.5 ng/mL; AUC [5]: 350 ng·h/mL; bioavailability [6]: 20.6%; half-life [7]: 1 h
C[C@@H]1CCCN1CCc1cc2cc(CNc3ccc(C(=O)C(F)(F)F)cc3)ccc2o1	2.36 nM	0.74 nM	
Cc1ccc(C#N)c(Nc2ccc3oc(CCN4CCC[C@H]4C)cc3c2)n1	17.9 nM	2.98 nM	
CCc1cnc(NCc2ccc3oc(CCN4CCC[C@H]4C)cc3c2)nc1	0.58 nM	0.33 nM	clearance [3]: 79.8 mL/min/kg; AUC [4]: 18.9 ng·h/mL; Cmax [9]: 7.1 ng/mL; AUC [5]: 210 ng·h/mL; bioavailability [6]: 9%; half-life [7]: 1.7 h

Now from value to compound, other results behind:

Ki [1]	Ki [2]	Structure (SMILES)	also measured
1.18 nM	0.4 nM	C[C@@H]1CCCN1CCc1cc2cc(CNc3cccc(C#N)c3)ccc2o1	
0.4 nM	0.13 nM	C[C@@H]1CCCN1CCc1cc2cc(CNc3cc(C#N)nc(C#N)c3)ccc2o1	
0.38 nM	0.11 nM	C[C@@H]1CCCN1CCc1cc2cc(Nc3cnccn3)ccc2o1	
2.76 nM	0.54 nM	C[C@@H]1CCCN1CCc1cc2cc(Nc3ccc(C(F)(F)F)cn3)ccc2o1	
1.42 nM	0.34 nM	C[C@@H]1CCCN1CCc1cc2cc(CNc3ccc(C#N)cn3)ccc2o1	
2.01 nM	0.31 nM	C[C@@H]1CCCN1CCc1cc2cc(Nc3ncccn3)ccc2o1	
1.92 nM	0.74 nM	C[C@@H]1CCCN1CCc1cc2cc(CNc3ncccc3C#N)ccc2o1	
0.87 nM	0.22 nM	C[C@@H]1CCCN1CCc1cc2cc(Nc3ccccc3[N+](=O)[O-])ccc2o1	
0.68 nM	0.19 nM	C[C@@H]1CCCN1CCc1cc2cc(CNc3ncc([N+](=O)[O-])s3)ccc2o1	
